Screening data (PubChem)
RAD52 anneal inh: blocks human RAD52 DNA annealing. P43351. recombinant RAD52 DNA annealing, FRET fluorescence. inhibition, % at 18.7 µM. 360,000 tested, 0.46% active;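 active means every replicate showing at least 50% inhibition; inconclusive means mean inhibition at least 50% but not in every replicate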
RAD54 inh: blocks human RAD54 Holliday junction branch migration. Q92698. AID 602329. inhibition, % at 10.4 µM. FAM/BHQ fluorescence. 360,000 tested, 0.14% active;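 active means mean normalized replicate activity at least 40 and at least half of replicates scoring 40 or more; inconclusive means only one of the two criteria met; inactive means mean below 40 and under half of replicates reaching 40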;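 further: 0% = median of neutral control wells and 100% = median of positive control wells; inhibitors cause a drop in the FAM fluorescence signal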
S100A4 inh HTS: inhibitors of human S100A4 binding to myosin IIA peptide. P26447. S100A4/TAMRA-MyoIIA peptide fluorescence polarization. inhibition, % at 10.7 µM. 360,000 tested, 0.14% active. AID 652163;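 active means mean inhibition of at least 70% across replicates, with every replicate also reaching that level; inconclusive means mean inhibition reaches 70% but some replicates fall short; inactive means mean inhibition below 70%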
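Test system: S100A4 monomer protein. Medium: HEPES buffer with Ca2+, pH 7.2. Reagent: fluorescent myosin IIA peptide, 5 nM. Compound dosing: single-point compound testing. Timing: 5 min between mix addition and reading. Benchmarks: DMSO neutral and TFP positive wells.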
dFosB act-1: mouse delta FosB homodimer activation. P13346. purified delta FosB, TAMRA-CDK5 oligo fluorescence polarization; percent of positive-control signal above neutral wells. activation, % at 25 µM. 340,000 tested, 0.99% active;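 active means mean activation above about 17%, with every replicate also reaching it, limit read from the data, passing the limit was not always enough; inconclusive means only one of the two conditions met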
MLL AF4-AF9 inh: MLL-AF4/AF9 protein interaction inhibition | P42568 | AlphaScreen, biotin-AF4 peptide binding to FLAG-AF9 | inhibition, % at 10 µM | 350,000 tested, 0.47% active;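 active means every replicate reaching a set inhibition limit, whatever the replicate mean, cut at about 25% in these data; inconclusive means mean inhibition reaches that limit but some replicates miss it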;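 further: 0% = plate neutral control median and 100% = total signal loss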
Target sequence (P42568 whole entry, looked up): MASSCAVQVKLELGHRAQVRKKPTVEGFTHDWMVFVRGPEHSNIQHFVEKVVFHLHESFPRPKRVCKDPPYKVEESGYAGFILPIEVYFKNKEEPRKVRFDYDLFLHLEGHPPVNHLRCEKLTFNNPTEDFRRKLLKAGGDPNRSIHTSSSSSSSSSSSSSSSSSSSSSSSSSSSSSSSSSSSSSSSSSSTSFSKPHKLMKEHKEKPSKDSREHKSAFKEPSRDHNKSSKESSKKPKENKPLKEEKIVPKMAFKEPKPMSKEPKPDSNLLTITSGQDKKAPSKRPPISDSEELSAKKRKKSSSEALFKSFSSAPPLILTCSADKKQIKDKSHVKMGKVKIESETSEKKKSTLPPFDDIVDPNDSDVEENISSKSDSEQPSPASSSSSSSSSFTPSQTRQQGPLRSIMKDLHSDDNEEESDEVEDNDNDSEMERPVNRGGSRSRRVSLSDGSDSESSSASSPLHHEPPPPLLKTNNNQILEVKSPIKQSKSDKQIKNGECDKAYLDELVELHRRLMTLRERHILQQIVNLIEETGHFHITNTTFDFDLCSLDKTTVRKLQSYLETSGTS
dFosB act-2: enhances mouse delta FosB homodimer binding to DNA; shares compounds with dFosB act-1; purified delta FosB, TAMRA-CDK5 oligo fluorescence polarization; normalised: neutral wells 0, positive control 100; activation, % at 24.9 µM; 2,400 tested, under 10 active; AID 588690;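 active means highest replicate activation at or above 34% and every replicate reaching that threshold; inconclusive means meets only one of the two criteria; inactive means meets neither criterion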;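 further: higher polarization means more probe DNA bound by delta FosB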
Starred values were filed as active, the others as inactive; ? = inconclusive; . = no result given. This is a sample that favours compounds with a hit; in the whole collection about 1.5% have one here.

SMILES | RAD52 anneal inh | RAD54 inh | S100A4 inh HTS | dFosB act-1 | MLL AF4-AF9 inh | dFosB act-2
COc1ccc2cc(CN(CC3COCCO3)S(=O)(=O)c3ccc(Cl)cc3)c(=O)[nH]c2c1 (stereo unspecified) | . | 5 | . | 39* | . | -1
CCOc1ccc(/C=N/NC(=O)c2cc3ccccc3cc2OC)cc1 | -14 | 3 | 2 | 19* | -1 | 2
O=C(Cn1c2ccccc2c(=O)c2ccccc21)Nc1ccccc1F | 18 | . | 0 | 37* | 5 | -2
COc1cccc(NC(=O)N[C@H]2C=C[C@H](CC(=O)N3CCN(C)CC3)O[C@H]2CO)c1 | 4 | . | -4 | . | -5 | .
COc1ccc(S(=O)(=O)Nc2ccc3c(c2)CC(=O)N([C@@H](C)CO)C[C@H](C)[C@H](CN(C)S(=O)(=O)c2ccc(Cl)cc2)O3)cc1 | 4 | -1 | 13 | . | 2 | .
Cc1ccc(-n2nc3c(=O)n(C(C)C(=O)NCc4ccccc4Cl)nc(C)c3c2C)cc1 (stereo unspecified) | -4 | 1 | -3 | 28* | 0 | 1
Cc1ccc(C)c(OCc2cc(C(=O)NC3CCN(Cc4ccccc4)CC3)no2)c1 | -92 | . | -7 | 22* | -5 | 4
O=C(N/N=C/c1ccccc1Br)c1ccc(CSc2cccc3cccnc23)cc1 | . | 3 | . | 28* | . | 6
O=C(C[C@@H]1C[C@@H]2c3cc(NC(=O)C4CCOCC4)ccc3O[C@@H]2[C@@H](CO)O1)NCc1ccccc1 | 13 | 4 | -6 | . | 4 | .
O=S(=O)(Nc1ccc2c(c1)nc1n2CCN(Cc2ccccc2)C1)c1ccccc1 | . | . | . | 24* | . | -3
Oc1ccc(C[C@H]2CN([C@@H](Cc3ccccc3)CN3CCCC3CN3C(=S)NC[C@@H]3Cc3ccccc3)C(=S)N2CC2CCCCC2)cc1 (stereo partly specified) | -20 | . | 12 | . | 4 | .
COc1ccc(C(=O)Nc2ccccc2C(=O)NC(Cc2ccc(O)cc2)C(=O)NNC(=O)c2ccc(C)cc2)cc1 (stereo unspecified) | 12 | -1 | 3 | 100* | -12 | 2
Cc1cc2nc(-c3ccc(SCC(=O)Nc4ccc5c(c4)OCCO5)nc3)[nH]c2cc1C | -27 | -1 | -3 | 32* | -1 | 3
Cc1sc2nc(CN3CCCC3)nc(NCc3ccncc3)c2c1C | 2 | . | -1 | -7 | -1 | .
CCc1nnc(NC(=O)CSc2ccc(-c3nc4ccccc4[nH]3)cn2)s1 | . | -2 | . | 48* | . | 5
CC(=O)c1ccc(NS(=O)(=O)c2ccc(N/C=C/C(=O)c3ccc(F)cc3)cc2)cc1 | -127 | . | 3 | 44* | -3 | 3
C[C@H](CO)N1C[C@H](C)[C@H](CN(C)Cc2ccc(Oc3ccccc3)cc2)Oc2ccc(NC(=O)CCC(F)(F)F)cc2CC1=O | . | -7 | . | . | . | .
O=C(CN1C(=O)COc2ccc(Cl)cc21)Nc1nccs1 | 1 | 10 | -3 | 20* | -3 | 3
COc1ccc(OC)c(Nc2c3c(nc4ccccc24)CCC3)c1 | -1 | 10 | -9 | 2 | -4 | .
O=C(C[C@H]1C=C[C@H](NS(=O)(=O)c2ccccc2)[C@H](CO)O1)NCc1ccncn1 | -5 | 0 | -7 | . | -2 | .
C=C[C@H](COC(C)=O)N(C(=O)OC(C)(C)C)S(=O)(=O)c1ccc(Br)cc1 | 5 | -3 | -3 | . | -6 | .
Cc1ccc(-c2cc(NC=O)c3ncc(-c4cccc(C(=O)N(C)C)c4)n3c2)cc1 | -15 | -7 | -4 | . | 2 | .
CCCC#Cc1ccc2c(c1)O[C@@H](CN(C)C)[C@H](C)CN([C@H](C)CO)S2(=O)=O | -3 | 3 | -2 | . | 1 | .
Cc1ccc(S(=O)(=O)N[C@@H]2CC[C@H](CC(=O)NCCCN(C)C)O[C@H]2CO)cc1 | 5 | . | . | . | -23 | .
CCOC(=O)c1[nH]c2c(c1C)C(=O)CC(c1ccc(F)cc1)C2 (stereo unspecified) | 5 | -3 | 4 | 21* | -1 | 3
COc1ccc([N+](=O)[O-])cc1NC(=O)COC(=O)c1ccc(O)cc1 | -6 | -9 | 2 | 53* | -4 | 6
O=C1NC(Cc2cccc(Cl)c2)COCc2cnnn2CCC1c1ccccc1 (stereo unspecified) | 8 | . | -6 | . | 2 | .
O=C(CNc1ccc2ccccc2c1)N/N=C/c1ccc([N+](=O)[O-])o1 | -16 | -17 | 17 | 31* | 3 | 4
